UCH37 DUB inh = inhibitors of human UCH37 deubiquitinase, primary screen, biochemical, Ub-AMC cleavage, fluorescence; Ubiquitin carboxyl-terminal hydrolase isozyme L5 (Homo sapiens), Q9Y5K5; inhibition, % (no concentration beside the values); purified proteasome/UCH37; 330,000 tested, 0.33% active;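 active means mean inhibition over replicate wells above about 20%, limit read from the data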
Target sequence (Q9Y5K5 whole entry, looked up): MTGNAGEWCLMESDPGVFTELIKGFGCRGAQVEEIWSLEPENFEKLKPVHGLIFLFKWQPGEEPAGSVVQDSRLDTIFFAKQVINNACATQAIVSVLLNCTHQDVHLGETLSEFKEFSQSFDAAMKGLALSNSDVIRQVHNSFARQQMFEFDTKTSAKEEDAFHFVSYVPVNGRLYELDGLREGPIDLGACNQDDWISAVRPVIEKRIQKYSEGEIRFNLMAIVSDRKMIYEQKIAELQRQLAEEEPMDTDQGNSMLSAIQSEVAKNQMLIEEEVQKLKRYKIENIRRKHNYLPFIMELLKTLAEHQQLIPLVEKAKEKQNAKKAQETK
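Material: Human UCH37 enzyme supplied as purified proteasome complex | Schedule: 30 min compound-proteasome preincubation then 25 min substrate reaction, room temperature | Detection: AMC fluorescence from Ub-AMC cleavage, excitation 355 nm, emission 460 nm | Benchmarks: Wells without proteasome as full block, compound-free enzyme plus substrate as uninhibited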
UBC13 inh = UBC13 polyubiquitin chain formation inhibitors, primary screen, biochemical, TR-FRET, uHTS | Ubiquitin-conjugating enzyme E2 N (Homo sapiens), P61088 | inhibition, % at 20 µM | 330,000 tested, 0.47% active; in the data active means inhibition above about 45%, passing the limit was not always enough
Target sequence (P61088 whole entry, looked up): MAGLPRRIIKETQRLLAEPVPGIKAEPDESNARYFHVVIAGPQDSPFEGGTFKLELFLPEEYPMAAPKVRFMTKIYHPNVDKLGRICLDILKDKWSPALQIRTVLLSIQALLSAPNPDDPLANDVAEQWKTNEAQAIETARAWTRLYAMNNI
MEKK2mut PB1 HTS = MEK5 binding signal on mutant MEKK2 PB1, primary screen, biochemical, multiplex bead flow cytometry, Alexa488-MEK5; Alexa488-MEK5 binding to MEKK2 mutant; percent response, % at 10 µM; 290,000 tested, 0.35% active; AID 1530, 2009; in the data active means percent response above about 24%, passing the limit was not always enough
MEKK2wt PB1 HTS = modulators of MEK5 binding to wildtype MEKK2, primary screen, biochemical, multiplex bead flow cytometry, Alexa488-MEK5. Alexa488-MEK5 binding to MEKK2 WT; actives lie on both sides. binding response (% of control), % at 10 µM. 290,000 tested, 1.1% active; in the data active means binding response below about 67% or above about 130%
MEKK3 PB1 HTS = modulators of MEKK3-MEK5 PB1 binding, primary screen, biochemical, wildtype MEKK3, multiplex bead flow cytometry, Alexa488-MEK5; binding response (% of control), % at 10 µM; bead-based flow cytometry, Alexa488-MEK5 binding to MEKK3; actives lie on both sides; 0 = blocked by unlabeled MEK5, 100 = vehicle; Mitogen-activated protein kinase kinase kinase 3 (Homo sapiens), Q99759; 290,000 tested, 1.4% active;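 active means binding response more than 3 SD above or below the average of its plate-row segment, actives on both sides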;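 further: Alexa488 bead fluorescence after subtracting the streptavidin-only scavenger bead signal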
Apaf1 inhib = inhibitors of human Apaf-1 apoptosome, primary screen, biochemical, DEVD-Rh110 fluorescence, uHTS | reconstituted apoptosome caspase-3 activity | inhibition, % at 20 µM | 330,000 tested, 0.71% active | AID 489030, 2010; active means inhibition of at least 40% at 20 µM
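System: Apoptosome proteins | Medium: Hepes pH 7.5 with detergent and BSA | Also added: Cytochrome c trigger plus (Z-DEVD)2-Rh110 caspase-3 substrate | Incubation: 30 min compound preincubation, 50 min activation, room temperature | Detection: Rhodamine 110 fluorescence at Ex 480/Em 540 nm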
MEKK2wt confirm = modulators of MEK5 binding to wildtype MEKK2, confirmation, biochemical, single concentration, multiplex bead flow cytometry | shares compounds with MEKK3 PB1 HTS | Alexa488-MEK5 binding to MEKK2 WT; actives lie on both sides | binding response (% of control), % at 10 µM | 5,900 tested, 2.4% active; in the data active means binding response below about 16% or above about 210%; inactive means in between
MEKK2mut-MEK5 = mutant MEKK2 PB1-MEK5 binding signal retest – biochemical, single concentration, multiplex bead flow cytometry, confirmation; shares compounds with MEKK3 PB1 HTS; Alexa488-MEK5 binding to MEKK2 mutant; percent response, % at 10 µM; 5,900 tested, 2% active; in the data active means percent response mostly above about 71%, no sharp cut-off; inactive means mostly below about 38%;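 further: higher means compound restores mutant binding toward wildtype level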
MEKK3-MEK5 inh = MEKK3 wild-type PB1 binding to MEK5, inhibitors, confirmation, biochemical, bead multiplex flow cytometry, single concentration, wildtype | 5,900 tested, 1.8% active | Alexa488-MEK5 binding to MEKK3; active compounds read low | shares compounds with MEKK3 PB1 HTS | binding response (% of control), % at 10 µM;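 active means binding response below 72% of control, or above a set upper limit, though filed actives all read lower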;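 further: lower values mean stronger disruption of MEK5 binding to MEKK3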
Casp3 UBC13 ctr = CASP3 inhibitor validation, counterassay for project on UBE2N polyubiquitination blockers, biochemical, one dose; AID 488856, 2010; 1,400 tested, 4% active; inhibition, % at 20 µM; shares compounds with UBC13 inh; Recombinant caspase-3, Caspase-Glo 3/7 luminescence, 60 min;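 active means mean inhibition across replicates above about 26%, limit read from the data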
UBC13 conf = UBC13 polyubiquitination inhibitors, single-point retest, confirmation, biochemical, TR-FRET, single concentration; shares compounds with UBC13 inh; inhibition, % at 10 µM; 1,400 tested, 68% active; in the data active means inhibition above about 45%
Apaf-1 inh conf2 = Apaf-1 inhibitors, single-dose retest, confirmation, biochemical, fluorescence, DEVD-Rh110, 20 µM; inhibition, % at 20 µM; 1,800 tested, 25% active; shares compounds with Apaf1 inhib; reconstituted apoptosome, caspase-3 DEVD-Rh110 fluorescence;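 active means mean inhibition of at least 40% at 20 µM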
Rh110 interf inh = Rh110 fluorescence interference by putative Apaf-1 inhibitors, confirmation, artefact control for Apaf-1 inhibitor project, biochemical, 20 µM. shares compounds with Apaf1 inhib. quenched caspase reaction. 1,800 tested, under 10 active. activation (fluorescence interference), % at 20 µM;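 active means signal rise of 40% or more at 20 µM, treated as a fluorescence artifact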
Fluor interf inh = fluorescence interference of Apaf-1 inhibitor hits, dose response, artefact control for Apaf-1 inhibitor project. 460 tested, under 10 active. AID 588538, 2011. fluorescence interference counterscreen, Apaf-1 assay format. IC50, µM. shares compounds with Apaf1 inhib; call rule not given here
Large screens that a line does not name were inactive (follow-up assays come after a bar, where shown); [ ] = remark or other dose. Most compounds without a hit are left out; they make up all but 3% or so of the library.

Cc1cccc(C2CC(c3ccccc3)Nc3nc(N)nn32)c1 (stereo not given)	none
COc1cc(OC)c2c(-c3ccccc3)cc(=O)oc2c1C(CCN1CCCC(C)C1)c1ccc2c(c1)OCO2 (stereo not given)	MEKK2mut PB1 HTS 26, MEKK2wt PB1 HTS 183, Apaf1 inhib 56 | MEKK2wt confirm inactive | MEKK2mut-MEK5 inactive | MEKK3-MEK5 inh inactive | Apaf-1 inh conf2 inactive | Rh110 interf inh inactive
COc1ccc(C[C@H]2CN3C(=NC[C@@H]3Cc3ccccc3)N2CCNC(=O)c2ccc(C)c(Br)c2)cc1	UBC13 inh 88, MEKK2mut PB1 HTS 132, MEKK2wt PB1 HTS 271, Apaf1 inhib 65 | MEKK2wt confirm inactive | MEKK2mut-MEK5 inactive | MEKK3-MEK5 inh inactive | Casp3 UBC13 ctr inactive | UBC13 conf 56 | Apaf-1 inh conf2 inactive | Rh110 interf inh inactive
COc1cc(OC)c2c(-c3ccccc3)cc(=O)oc2c1C(CCN1CCCCC1)c1ccc(N(C)C)cc1 (stereo not given)	UBC13 inh 51, MEKK2wt PB1 HTS 183, Apaf1 inhib 54 | MEKK2wt confirm inactive | MEKK2mut-MEK5 inactive | MEKK3-MEK5 inh inactive | Casp3 UBC13 ctr inactive | UBC13 conf inactive | Apaf-1 inh conf2 inactive | Rh110 interf inh inactive
CCc1ccc(OCC(O)CN2CCC(CN3C(=O)c4cccc5cccc(c45)C3=O)CC2)cc1 (stereo not given)	UBC13 inh 61, MEKK2wt PB1 HTS 148, Apaf1 inhib 42 | MEKK2wt confirm inactive | MEKK2mut-MEK5 inactive | MEKK3-MEK5 inh inactive | Casp3 UBC13 ctr inactive | UBC13 conf 65 | Apaf-1 inh conf2 inactive | Rh110 interf inh inactive
COc1ccc(-n2cc(CN[C@H]3CCCCNC3=O)c(-c3cccc(F)c3)n2)cc1	none
CCN(CC)CCOC(=O)c1ccc(N/C=C(/C#N)c2nc(-c3cc4ccccc4oc3=O)cs2)cc1	UBC13 inh 114, MEKK2wt PB1 HTS 36[inhibitor], MEKK3 PB1 HTS 15[inhibitor], Apaf1 inhib 54 | MEKK2wt confirm 14[inhibitor] | MEKK2mut-MEK5 inactive | MEKK3-MEK5 inh 13 | Casp3 UBC13 ctr inactive | UBC13 conf 132 | Apaf-1 inh conf2 61 | Rh110 interf inh inactive | Fluor interf inh inactive
CCN1CCN(Cc2ccc(NC(=O)c3ccc(C)c(NC(=O)C(=O)c4c[nH]c5ccccc45)c3)cc2C(F)(F)F)CC1	UBC13 inh 53, MEKK2mut PB1 HTS 95, MEKK2wt PB1 HTS 301, Apaf1 inhib 74 | MEKK2wt confirm 239 | MEKK2mut-MEK5 172 | MEKK3-MEK5 inh inactive | Casp3 UBC13 ctr inactive | UBC13 conf 96 | Apaf-1 inh conf2 inactive | Rh110 interf inh inactive
CC1CCCCN1CCNC(=O)C1CCCN(c2ncnc3c2nc2n3CCCCC2)C1 (stereo not given)	none
CN1CCN(c2ccc(NC(=O)c3ccc(-c4ccc(Br)cc4)o3)cc2)CC1	MEKK2wt PB1 HTS 168, Apaf1 inhib 45 | MEKK2wt confirm inactive | MEKK2mut-MEK5 inactive | MEKK3-MEK5 inh inactive | Apaf-1 inh conf2 42 | Rh110 interf inh inactive | Fluor interf inh inactive
O=C(Nc1ccc(C(=O)NCC2CCN(Cc3ccccc3F)CC2)cc1)C1=CSCCO1	none
O=C(Nc1ccccc1O)c1ccc(NS(=O)(=O)c2cccc3cccnc23)cc1	none (no result: UCH37 DUB inh)
CC(C)(C)n1ncc2c(=O)n(Cc3cc(F)c(Cl)cc3Cl)cnc21	none (no result: MEKK2mut PB1 HTS, MEKK2wt PB1 HTS, MEKK3 PB1 HTS)
